Data reported in ChEMBL document CHEMBL2150909, “Imidazo[1,2-a]pyridines: orally active positive allosteric modulators of the metabotropic glutamate 2 receptor” (J Med Chem, 2012).
Activity calls are given as the source filed them. No cut-off for these calls is given here.

Columns and labels:
[1] = Drug uptake in Sprague-Dawley rat brain at 10 mg/kg, po after 1 hr; assay type: ADME, organism-based; parameters: dose 10 mg/kg, route oral; conditions: read-out: Drug uptake
Rattus norvegicus [2] = experiment: Effect on sleep-wake cycle in Sprague-Dawley rat EEG model assessed as change in sleep variables at 10 mg/kg, po measured up to 20 hrs relative to control; assay type: functional, organism-based; parameters: dose 10 mg/kg
How it was run: (§1)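 Male Sprague-Dawley rats (250–300 g) implanted with EEG/EMG/EOG electrodes, 12 h light/dark cycle, n = 8 per group. Baseline 20 h recording after oral saline, then 20 h after oral 10 mg/kg or vehicle (20% CD + 2H2T). 2 s epochs scored into AW, PW, preREM, REM, lSWS, dSWS and averaged per 30 min. Latencies and transitions analysed; Wilcoxon−Mann−Whitney test vs vehicle.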

Rattus norvegicus [3] = experiment: Effect on sleep-wake cycle in Sprague-Dawley rat EEG model assessed as change in deep sleep at 10 mg/kg, po measured up to 20 hrs relative to control; assay type: functional, organism-based; parameters: dose 10 mg/kg; how it was run: as §1
[4] = Ratio of drug level in brain to plasma of Sprague-Dawley rat at 10 mg/kg, po after 2 hrs; assay type: ADME, organism-based; parameters: dose 10 mg/kg, route oral; conditions: read-out: BPR
How it was run: (§2)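 Oral dosing of Sprague−Dawley rats at 10 mg/kg, compound in 20% HP-β-CD at pH 4. Brain (ng/g) and plasma (ng/mL) concentrations sampled at the indicated time; brain-to-plasma ratio calculated. Geometric mean of at least two runs ± SEM.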

[5] = Drug uptake in Sprague-Dawley rat brain at 10 mg/kg, po after 4 hrs; assay type: ADME, organism-based; parameters: dose 10 mg/kg, route oral; conditions: read-out: Drug uptake
Rattus norvegicus [6] = experiment: Effect on sleep-wake cycle in Sprague-Dawley rat EEG model assessed as change in light sleep at 10 mg/kg, po measured up to 20 hrs relative to control; assay type: functional, organism-based; parameters: dose 10 mg/kg; how it was run: as §1
[7] = target: Metabotropic glutamate receptor 2 (Homo sapiens, UniProt Q14416); experiment: Agonist activity at human mGlu 2 expressed in CHO cells by PAM assay relative to glutamate; assay type: functional, cell-based
How it was run: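 The assay measured [35S]GTPγS binding to membranes from CHO cells expressing human mGluR2. Cells were butyrate-stimulated (5 mM, 24 h) before membranes were prepared. Membranes were preincubated for 30 min at 30 °C in HEPES pH 7.4 buffer (NaCl, MgCl2, 50 μM GDP) with compound (0.3 nM–50 μM, 11 concentrations) plus EC25 glutamate. [35S]GTPγS (0.1 nM final) was then added for 30 min at 30 °C. Bound label was collected by filtration and counted. Runs were done at least in triplicate with duplicate points, and a four-parameter logistic fit gave the values.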

Rattus norvegicus [8] = experiment: Effect on sleep-wake cycle in Sprague-Dawley rat EEG model assessed as change in transition from sleep states toward waking at 10 mg/kg, po measured up to 20 hrs relative to control; assay type: functional, organism-based; parameters: dose 10 mg/kg; how it was run: as §1
[9] = Ratio of drug level in brain to plasma of Sprague-Dawley rat at 10 mg/kg, po after 4 hrs; assay type: ADME, organism-based; parameters: dose 10 mg/kg, route oral; conditions: brain and plasma, read-out: BPR; how it was run: as §2
[10] = Cmax in Sprague-Dawley rat at 10 mg/kg, po; assay type: ADME, organism-based; parameters: dose 10 mg/kg, route oral; conditions: in vivo
How it was run: (§3)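 Male Sprague-Dawley rats given 10 mg/kg orally and/or 1.25 mg/kg intravenously; compound formulated in 20% HP-β-CD at pH 4. Cmax, tmax, AUC0−inf, t1/2, clearance and oral bioavailability F derived from plasma levels; geometric mean of at least two runs ± SEM.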

[11] = target: Metabotropic glutamate receptor 6 (Rattus norvegicus) (UniProt P35349); experiment: Antagonist activity at rat mGlu 6 expressed in CHO cells assessed as inhibition of [35S]GTPgammaS binding by liquid scintillation counting; assay type: functional, cell-based
How it was run: (§4)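 [35S]GTPγS functional assays on human mGlu4 or rat mGlu6 receptors expressed in L929 or CHO cells; agonist and antagonist modes tested at 10 μM.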

[12] = target: Metabotropic glutamate receptor 3 (Homo sapiens) (UniProt Q14832); experiment: Antagonist activity at human mGlu 3 expressed in HEK293 cells at 10 uM by Ca+2 assay; assay type: functional, cell-based
Chain of Metabotropic glutamate receptor 3 (Homo sapiens) (Q14832 23-879 limits assumed): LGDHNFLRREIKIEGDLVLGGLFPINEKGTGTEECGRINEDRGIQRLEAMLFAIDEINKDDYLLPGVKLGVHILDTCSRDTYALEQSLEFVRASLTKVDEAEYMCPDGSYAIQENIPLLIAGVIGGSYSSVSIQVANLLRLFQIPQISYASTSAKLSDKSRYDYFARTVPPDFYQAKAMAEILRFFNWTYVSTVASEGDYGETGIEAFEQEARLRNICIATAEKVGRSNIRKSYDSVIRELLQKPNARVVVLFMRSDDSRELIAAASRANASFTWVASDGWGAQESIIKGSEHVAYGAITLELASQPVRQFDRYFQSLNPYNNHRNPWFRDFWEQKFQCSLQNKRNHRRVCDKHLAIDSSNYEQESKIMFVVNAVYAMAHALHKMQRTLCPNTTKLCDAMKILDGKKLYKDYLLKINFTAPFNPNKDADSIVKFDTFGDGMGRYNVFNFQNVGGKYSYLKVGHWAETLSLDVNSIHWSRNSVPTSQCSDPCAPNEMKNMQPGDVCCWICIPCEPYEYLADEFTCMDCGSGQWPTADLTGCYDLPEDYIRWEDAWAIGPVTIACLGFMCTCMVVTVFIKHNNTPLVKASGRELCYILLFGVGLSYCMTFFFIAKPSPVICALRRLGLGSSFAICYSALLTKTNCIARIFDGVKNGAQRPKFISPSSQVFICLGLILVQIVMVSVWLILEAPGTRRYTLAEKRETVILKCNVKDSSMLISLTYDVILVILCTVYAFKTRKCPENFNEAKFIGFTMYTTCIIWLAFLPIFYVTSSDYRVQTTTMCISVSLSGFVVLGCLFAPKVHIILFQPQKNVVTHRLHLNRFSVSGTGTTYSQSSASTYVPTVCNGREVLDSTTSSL
How it was run: (§5)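 Ca2+ assays on human mGlu1, mGlu3, mGlu5, mGlu7 or mGlu8 receptors, each expressed in HEK293 cells; compound tested at 10 μM for agonist and antagonist activity.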

[13] = target: Metabotropic glutamate receptor 5 (Homo sapiens) (UniProt P41594); experiment: Agonist activity at human mGlu 5 expressed in HEK293 cells at 10 uM by Ca+2 assay; assay type: functional, cell-based; how it was run: as §5
Chain of Metabotropic glutamate receptor 5 (Homo sapiens) (P41594 21-1212 limits assumed): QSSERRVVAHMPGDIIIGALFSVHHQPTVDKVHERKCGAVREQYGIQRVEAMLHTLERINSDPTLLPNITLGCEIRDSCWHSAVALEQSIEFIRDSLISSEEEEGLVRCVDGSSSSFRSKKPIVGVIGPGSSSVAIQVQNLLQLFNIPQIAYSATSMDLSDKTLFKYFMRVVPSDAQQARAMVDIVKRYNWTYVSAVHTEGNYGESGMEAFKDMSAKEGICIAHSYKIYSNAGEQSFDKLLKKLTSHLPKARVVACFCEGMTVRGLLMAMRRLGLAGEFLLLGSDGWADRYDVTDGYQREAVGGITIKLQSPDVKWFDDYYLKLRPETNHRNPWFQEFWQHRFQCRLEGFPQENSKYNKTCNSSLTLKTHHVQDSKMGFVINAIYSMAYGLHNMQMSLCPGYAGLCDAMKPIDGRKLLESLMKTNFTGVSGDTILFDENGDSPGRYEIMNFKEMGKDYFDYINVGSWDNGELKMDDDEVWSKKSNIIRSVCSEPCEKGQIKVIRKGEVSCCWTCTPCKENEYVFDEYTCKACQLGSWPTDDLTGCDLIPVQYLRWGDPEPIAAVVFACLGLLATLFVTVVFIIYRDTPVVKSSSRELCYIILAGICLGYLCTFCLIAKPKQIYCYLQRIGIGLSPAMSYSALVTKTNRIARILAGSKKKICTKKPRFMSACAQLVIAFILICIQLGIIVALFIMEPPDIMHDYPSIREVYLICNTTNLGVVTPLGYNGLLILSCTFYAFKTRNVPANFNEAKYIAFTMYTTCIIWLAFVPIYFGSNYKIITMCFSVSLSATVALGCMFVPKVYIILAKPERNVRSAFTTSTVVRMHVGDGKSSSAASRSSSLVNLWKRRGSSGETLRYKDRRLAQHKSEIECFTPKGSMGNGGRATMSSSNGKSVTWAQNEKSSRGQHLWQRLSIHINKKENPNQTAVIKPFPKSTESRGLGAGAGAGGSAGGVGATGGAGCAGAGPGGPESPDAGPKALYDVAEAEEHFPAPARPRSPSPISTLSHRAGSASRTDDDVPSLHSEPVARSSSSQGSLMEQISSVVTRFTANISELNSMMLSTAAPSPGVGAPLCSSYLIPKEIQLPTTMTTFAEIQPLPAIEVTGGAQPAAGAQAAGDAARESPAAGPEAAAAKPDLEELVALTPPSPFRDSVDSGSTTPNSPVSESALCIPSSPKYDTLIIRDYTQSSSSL

[14] = target: Metabotropic glutamate receptor 1 (Homo sapiens) (UniProt Q13255); experiment: Antagonist activity at human mGlu 1 expressed in HEK293 cells at 10 uM by Ca+2 assay; assay type: functional, cell-based; how it was run: as §5
Chain of Metabotropic glutamate receptor 1 (Homo sapiens) (Q13255 19-1194 limits assumed): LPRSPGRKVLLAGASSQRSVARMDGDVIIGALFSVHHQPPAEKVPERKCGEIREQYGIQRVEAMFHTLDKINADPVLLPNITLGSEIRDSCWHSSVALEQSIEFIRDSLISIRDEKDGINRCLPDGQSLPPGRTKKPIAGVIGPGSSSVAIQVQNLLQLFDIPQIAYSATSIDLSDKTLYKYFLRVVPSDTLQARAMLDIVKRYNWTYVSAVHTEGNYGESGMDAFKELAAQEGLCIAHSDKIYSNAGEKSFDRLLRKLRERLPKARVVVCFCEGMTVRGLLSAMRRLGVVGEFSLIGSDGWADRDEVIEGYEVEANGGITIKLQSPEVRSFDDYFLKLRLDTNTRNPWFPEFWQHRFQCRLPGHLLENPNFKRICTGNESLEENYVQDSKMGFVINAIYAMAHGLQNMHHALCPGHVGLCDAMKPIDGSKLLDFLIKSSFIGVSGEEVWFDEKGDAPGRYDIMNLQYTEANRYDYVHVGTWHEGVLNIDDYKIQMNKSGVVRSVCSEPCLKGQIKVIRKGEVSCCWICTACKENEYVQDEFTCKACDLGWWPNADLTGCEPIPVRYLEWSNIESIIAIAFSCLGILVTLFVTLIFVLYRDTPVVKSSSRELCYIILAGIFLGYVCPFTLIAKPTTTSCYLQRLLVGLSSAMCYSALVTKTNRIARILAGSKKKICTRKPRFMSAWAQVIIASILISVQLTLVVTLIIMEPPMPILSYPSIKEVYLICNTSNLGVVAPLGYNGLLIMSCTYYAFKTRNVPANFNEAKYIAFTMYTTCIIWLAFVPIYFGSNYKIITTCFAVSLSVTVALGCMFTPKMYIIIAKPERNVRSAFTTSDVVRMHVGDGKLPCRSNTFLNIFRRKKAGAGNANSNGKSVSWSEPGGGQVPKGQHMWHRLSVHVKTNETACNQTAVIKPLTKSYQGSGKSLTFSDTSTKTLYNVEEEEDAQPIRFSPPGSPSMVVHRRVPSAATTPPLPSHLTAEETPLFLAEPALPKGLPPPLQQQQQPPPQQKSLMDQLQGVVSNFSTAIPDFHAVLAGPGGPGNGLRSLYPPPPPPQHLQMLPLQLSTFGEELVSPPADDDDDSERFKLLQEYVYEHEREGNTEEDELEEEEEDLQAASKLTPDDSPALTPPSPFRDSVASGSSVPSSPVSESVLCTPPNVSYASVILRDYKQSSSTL

[15] = Plasma concentration in Sprague-Dawley rat at 10 mg/kg, po after 4 hrs; assay type: ADME, organism-based; parameters: dose 10 mg/kg, route oral; how it was run: as §2
[16] = target: Metabotropic glutamate receptor 4 (Homo sapiens) (UniProt Q14833); experiment: Agonist activity at human mGlu 4 expressed in L929 cells assessed as [35S]GTPgammaS binding by liquid scintillation counting; assay type: functional, cell-based; how it was run: as §4
Chain of Metabotropic glutamate receptor 4 (Homo sapiens) (Q14833 whole entry): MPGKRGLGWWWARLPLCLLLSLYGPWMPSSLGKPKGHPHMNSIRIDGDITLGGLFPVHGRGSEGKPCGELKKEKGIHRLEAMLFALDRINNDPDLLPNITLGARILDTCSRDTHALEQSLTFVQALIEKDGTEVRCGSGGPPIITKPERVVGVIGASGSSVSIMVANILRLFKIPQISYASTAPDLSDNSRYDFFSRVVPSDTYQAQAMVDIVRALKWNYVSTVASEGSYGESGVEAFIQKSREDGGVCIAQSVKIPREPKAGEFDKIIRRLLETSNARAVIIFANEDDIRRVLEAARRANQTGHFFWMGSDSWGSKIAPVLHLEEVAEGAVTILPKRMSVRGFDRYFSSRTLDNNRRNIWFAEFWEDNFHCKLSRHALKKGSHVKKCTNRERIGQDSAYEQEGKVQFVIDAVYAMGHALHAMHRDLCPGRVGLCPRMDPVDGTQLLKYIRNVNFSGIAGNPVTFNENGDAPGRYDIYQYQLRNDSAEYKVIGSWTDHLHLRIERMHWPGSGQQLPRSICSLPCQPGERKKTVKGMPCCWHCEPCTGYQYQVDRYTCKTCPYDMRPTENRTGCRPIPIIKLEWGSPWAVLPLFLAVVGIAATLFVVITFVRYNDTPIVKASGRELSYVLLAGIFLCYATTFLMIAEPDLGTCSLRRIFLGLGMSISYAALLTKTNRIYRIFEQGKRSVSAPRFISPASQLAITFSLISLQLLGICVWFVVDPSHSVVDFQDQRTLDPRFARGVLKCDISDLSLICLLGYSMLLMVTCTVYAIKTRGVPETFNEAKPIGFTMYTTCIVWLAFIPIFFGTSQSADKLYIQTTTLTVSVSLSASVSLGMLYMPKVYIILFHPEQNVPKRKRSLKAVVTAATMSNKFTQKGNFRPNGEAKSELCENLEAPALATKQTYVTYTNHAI

[17] = target: T1, Metabotropic glutamate receptor 7 (Homo sapiens, UniProt Q14831); experiment: Agonist activity at human mGlu 7 expressed in HEK293 cells at 10 uM by Ca+2 assay; assay type: functional, cell-based; how it was run: as §5
T1 sequence (Q14831 whole entry): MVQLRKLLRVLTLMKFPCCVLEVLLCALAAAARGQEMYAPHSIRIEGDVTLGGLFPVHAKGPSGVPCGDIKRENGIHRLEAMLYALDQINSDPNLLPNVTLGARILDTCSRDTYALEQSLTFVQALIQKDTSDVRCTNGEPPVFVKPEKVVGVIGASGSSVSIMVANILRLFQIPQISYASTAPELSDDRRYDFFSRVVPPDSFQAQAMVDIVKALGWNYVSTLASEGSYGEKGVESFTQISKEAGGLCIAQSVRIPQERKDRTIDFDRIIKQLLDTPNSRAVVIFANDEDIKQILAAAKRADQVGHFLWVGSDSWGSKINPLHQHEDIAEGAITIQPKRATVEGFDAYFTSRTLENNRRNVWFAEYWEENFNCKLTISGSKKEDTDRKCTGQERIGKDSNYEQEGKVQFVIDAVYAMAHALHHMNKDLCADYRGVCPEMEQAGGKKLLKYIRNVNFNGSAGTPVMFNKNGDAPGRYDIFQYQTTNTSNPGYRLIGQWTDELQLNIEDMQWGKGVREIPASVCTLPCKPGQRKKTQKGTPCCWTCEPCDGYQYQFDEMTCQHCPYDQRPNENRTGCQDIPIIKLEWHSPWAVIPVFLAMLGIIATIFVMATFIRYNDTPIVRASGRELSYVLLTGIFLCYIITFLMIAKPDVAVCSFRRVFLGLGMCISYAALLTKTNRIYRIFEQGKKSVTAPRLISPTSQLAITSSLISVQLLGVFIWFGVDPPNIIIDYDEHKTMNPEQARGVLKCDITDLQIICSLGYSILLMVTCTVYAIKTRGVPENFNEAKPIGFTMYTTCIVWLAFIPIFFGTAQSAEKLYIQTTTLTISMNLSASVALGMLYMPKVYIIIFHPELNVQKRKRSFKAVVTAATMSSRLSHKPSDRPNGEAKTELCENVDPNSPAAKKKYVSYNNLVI

Rattus norvegicus [18] = experiment: Effect on sleep-wake cycle in Sprague-Dawley rat EEG model assessed as change in active wake at 10 mg/kg, po measured up to 20 hrs relative to control; assay type: functional, organism-based; parameters: dose 10 mg/kg; how it was run: as §1
[19] = Metabolic stability of Sprague-Dawley rat liver microsomes assessed as compound metabolized at 5 uM after 15 mins; assay type: ADME, Microsome; conditions: read-out: Drug metabolism
How it was run: (§6)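 Test compound at 5 μM incubated 15 min with rat or human liver microsomes; read-out is percent of compound metabolized.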

[20] = Ratio of drug level in brain to plasma of Sprague-Dawley rat at 10 mg/kg, po after 1 hr; assay type: ADME, organism-based; parameters: dose 10 mg/kg, route oral; conditions: read-out: BPR; how it was run: as §2
[21] = target: T1, Metabotropic glutamate receptor 7; experiment: Antagonist activity at human mGlu 7 expressed in HEK293 cells at 10 uM by Ca+2 assay; assay type: functional, cell-based; how it was run: as §5
Rattus norvegicus [22] = experiment: Effect on sleep-wake cycle in Sprague-Dawley rat EEG model assessed as suppression of REM sleep at 10 mg/kg, po measured up to 2 hrs relative to control; assay type: functional; how it was run: as §1
[23] = target: Metabotropic glutamate receptor 8 (Homo sapiens) (UniProt O00222); experiment: Antagonist activity at human mGlu 8 expressed in HEK293 cells at 10 uM by Ca+2 assay; assay type: functional, cell-based; how it was run: as §5
[24] = target: Metabotropic glutamate receptor 8 (Homo sapiens) (UniProt O00222); experiment: Agonist activity at human mGlu 8 expressed in HEK293 cells at 10 uM by Ca+2 assay; assay type: functional, cell-based; how it was run: as §5
[25] = target: Metabotropic glutamate receptor 6 (Rattus norvegicus) (UniProt P35349); experiment: Agonist activity at rat mGlu 6 expressed in CHO cells assessed as [35S]GTPgammaS binding by liquid scintillation counting; assay type: functional, cell-based; how it was run: as §4
[26] = target: Metabotropic glutamate receptor 3 (Homo sapiens) (UniProt Q14832); experiment: Agonist activity at human mGlu 3 expressed in HEK293 cells at 10 uM by Ca+2 assay; assay type: functional, cell-based; how it was run: as §5
Rattus norvegicus [27] = experiment: Effect on sleep-wake cycle in Sprague-Dawley rat EEG model assessed as effect on different vigilance states at 10 mg/kg, po measured up to 20 hrs relative to control; assay type: functional, organism-based; parameters: dose 10 mg/kg; how it was run: as §1
Rattus norvegicus [28] = experiment: Effect on sleep-wake cycle in Sprague-Dawley rat EEG model assessed as change in intermediate state at 10 mg/kg, po measured up to 20 hrs relative to control; assay type: functional, organism-based; parameters: dose 10 mg/kg; how it was run: as §1
[29] = target: Metabotropic glutamate receptor 1 (Homo sapiens) (UniProt Q13255); experiment: Agonist activity at human mGlu 1 expressed in HEK293 cells at 10 uM by Ca+2 assay; assay type: functional, cell-based; how it was run: as §5
[30] = Drug uptake in Sprague-Dawley rat brain at 10 mg/kg, po after 2 hrs; assay type: ADME, organism-based; parameters: dose 10 mg/kg, route oral; conditions: read-out: Drug uptake
Rattus norvegicus [31] = experiment: Effect on sleep-wake cycle in Sprague-Dawley rat EEG model assessed as increase in REM sleep onset latency at 10 mg/kg, po measured up to 2 hrs relative to control; assay type: functional, organism-based; parameters: dose 10 mg/kg; how it was run: as §1
[32] = Tmax in Sprague-Dawley rat at 10 mg/kg, po; assay type: ADME, organism-based; parameters: dose 10 mg/kg, route oral; conditions: in vivo
How it was run: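 Rat pharmacokinetics in Sprague−Dawley rats: oral 10 mg/kg and intravenous 1.25 mg/kg, formulated in 20% HP-β-CD at pH 4. Plasma profiles used for Cmax, tmax, AUC0−inf and t1/2. Reported as geometric means of at least two runs ± SEM.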

[33] = target: Metabotropic glutamate receptor 5 (Homo sapiens) (UniProt P41594); experiment: Antagonist activity at human mGlu 5 expressed in HEK293 cells at 10 uM by Ca+2 assay; assay type: functional, cell-based; how it was run: as §5
[34] = Half life in Sprague-Dawley rat at 10 mg/kg, po; assay type: ADME, organism-based; parameters: dose 10 mg/kg, route oral; conditions: in vivo; how it was run: as §3
[35] = Metabolic stability of human liver microsomes assessed as compound metabolized at 5 uM after 15 mins; assay type: ADME, Microsome; conditions: read-out: Drug metabolism; how it was run: as §6
[36] = Plasma concentration in Sprague-Dawley rat at 10 mg/kg, po after 2 hrs; assay type: ADME, organism-based; parameters: dose 10 mg/kg, route oral
[37] = AUC (0 to infinity) in Sprague-Dawley rat at 10 mg/kg, po; assay type: ADME, organism-based; parameters: time infinity, dose 10 mg/kg, route oral; conditions: plasma; how it was run: as §3
[38] = Plasma concentration in Sprague-Dawley rat at 10 mg/kg, po after 1 hr; assay type: ADME, organism-based; parameters: dose 10 mg/kg, route oral
[39] = target: Metabotropic glutamate receptor 4 (Homo sapiens) (UniProt Q14833); experiment: Antagonist activity at human mGlu 4 expressed in L929 cells assessed inhibition of [35S]GTPgammaS binding by liquid scintillation counting; assay type: functional, cell-based; how it was run: as §4
Rattus norvegicus [40] = experiment: Effect on sleep-wake cycle in Sprague-Dawley rat EEG model assessed as change in passive wake at 10 mg/kg, po measured up to 20 hrs relative to control; assay type: functional, organism-based; parameters: dose 10 mg/kg; how it was run: as §1

concentration at 1 h [1]: 538 ng/g
Kp at 2 h [4]: 1.2
concentration at 4 h [5]: 126 ng/g
Emax [7]: 217%
Kp at 4 h [9]: 0.8
Cmax [10]: 534 ng/mL
Activity [11]: inactive
Activity [12]: inactive
Activity [13]: inactive
Activity [14]: inactive
concentration at 4 h [15]: 168 ng/mL
Activity [16]: inactive
Activity [17]: inactive
metabolised at 0.25 h, 5 µM [19]: 21%
Kp at 1 h [20]: 1.3
Activity [21]: inactive
Activity [23]: inactive
Activity [24]: inactive
Activity [25]: inactive
Activity [26]: inactive
Activity [29]: inactive
concentration at 2 h [30]: 441 ng/g
Tmax [32]: 0.8 h
Activity [33]: inactive
half-life [34]: 2 h
metabolised at 0.25 h, 5 µM [35]: 10%
concentration at 2 h [36]: 364 ng/mL
AUC(0-inf) [37]: 1980 ng·h/mL
concentration at 1 h [38]: 414 ng/mL
Activity [39]: inactive
Structure (SMILES): FC(F)(F)Cc1cnc2c(Cl)c(-c3cc(Cl)c4[nH]ccc4c3)ccn12
Activity (Rattus norvegicus [2]): inactive
Activity (Rattus norvegicus [3]): inactive
Activity (Rattus norvegicus [6]): inactive
Activity (Rattus norvegicus [8]): inactive
Activity (Rattus norvegicus [18]): inactive
Activity (Rattus norvegicus [22]): 57%
Activity (Rattus norvegicus [27]): inactive
Activity (Rattus norvegicus [28]): inactive
Activity (Rattus norvegicus [31]): Active
Activity (Rattus norvegicus [40]): inactive
